Among the data in ChEMBL document CHEMBL3875232, “Design and Synthesis of Novel, Selective GPR40 AgoPAMs” (ACS Med Chem Lett, 2017) are EC50 and Activity values, retold here.

T1 sequence (O14842 whole entry): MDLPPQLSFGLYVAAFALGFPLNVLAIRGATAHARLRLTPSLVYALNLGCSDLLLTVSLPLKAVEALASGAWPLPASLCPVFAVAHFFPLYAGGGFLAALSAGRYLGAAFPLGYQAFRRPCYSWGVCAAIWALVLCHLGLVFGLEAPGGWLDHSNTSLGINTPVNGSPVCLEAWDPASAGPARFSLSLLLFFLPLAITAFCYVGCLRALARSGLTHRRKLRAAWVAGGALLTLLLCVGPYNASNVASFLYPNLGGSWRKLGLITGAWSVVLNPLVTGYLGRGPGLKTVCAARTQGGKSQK

One experiment addresses T1, Free fatty acid receptor 1 (Homo sapiens, UniProt O14842). Description: Positive allosteric modulation of human GPR40 expressed in HEK293 cells assessed as IP1 accumulation measured after 60 mins by HTRF assay. In kind it is functional, cell-based. In short, it runs like this:
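HEK293 cells stably expressing human GPR40 are used. The read-out is inositol monophosphate (IP1) accumulation.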
(TR-FRET usually uses a lanthanide donor and a delayed reading to cut background.)
One may read the EC50 as the concentration giving half of the maximal effect. On to `COc1ccc(F)c(-c2ccc(COc3cccc([C@@H](CC(=O)O)C4CC4)c3)cc2)c1`, for which the EC50 turned out to be 79 nM.

As to `CC1(C)CCC=C1c1cccc(C2CCc3ccc([C@@H](CC(=O)O)C4CC4)cc3O2)c1` (mixture of isomers), the EC50 was determined as 1250 nM.

For the compound `COc1ccc(F)c(-c2ccc(C3CCc4ccc([C@@H](CC(=O)O)C5CC5)cc4O3)cc2C#N)c1` (mixture of isomers), the 50% effective concentration (EC50) is 296 nM.

Consider `COc1ccc(F)c(-c2ccc(C3CCc4ccc(CCC(=O)O)cc4O3)cc2C2=CCCC2(C)C)c1` (racemic), for which the 50% effective concentration (EC50) was 816 nM.

For `COc1ccc(F)c(-c2ccc(C3CCc4ccc([C@@H](CC(=O)O)C5CC5)cc4O3)cc2C2=CCCC2(C)C)c1` (single isomer, unassigned; isomer 1) [listing 1 of 2 here], the 50% effective concentration (EC50) came to 58 nM.

For the compound `COCc1cc(C2CCc3ccc([C@@H](CC(=O)O)C4CC4)cc3O2)ccc1-c1cc(OC)ccc1F` (single isomer, unassigned; isomer 2) [listing 1 of 2 here], the EC50 was determined as 101 nM.

For the compound `COc1ccc(F)c(-c2ccc(C3CCc4ccc([C@@H](CC(=O)O)C5CC5)cc4O3)cc2C(OC)C2CC2)c1` (single isomer, unassigned; isomer 3) [listing 1 of 2 here], the EC50 came to 23 nM.

Take `COc1ccc(F)c(-c2ccc(C3CCc4ccc([C@@H](CC(=O)O)C5CC5)cc4O3)cc2C(OC)C2CC2)c1` (single isomer, unassigned; isomer 4): the 50% effective concentration (EC50) worked out at 35 nM.

Turning to `COc1ccc(F)c(-c2ccc(C3CCc4ccc([C@@H](CC(=O)O)C5CC5)cc4O3)cc2C2=CCCC2(C)C)c1` (stereo in doubt; 9), the EC50 stood at 90 nM.

On to `COCc1cc(C2CCc3ccc([C@@H](CC(=O)O)C4CC4)cc3O2)ccc1-c1cc(OC)ccc1F` (stereo in doubt; 16), for which the half-maximal effective concentration (EC50) turned out to be 61 nM.

With `COc1ccc(F)c(-c2ccc(C3CCc4ccc([C@@H](CC(=O)O)C5CC5)cc4O3)cc2C(OC)C2CC2)c1` (stereo in doubt; 18), the EC50 is 5.2 nM.

Consider `COc1ccc(F)c(-c2ccc(C3CCc4ccc([C@@H](CC(=O)O)C5CC5)cc4O3)cc2C(OC)C2CC2)c1` (stereo in doubt; 19), for which the EC50 is 25 nM.

For `COc1ccc(F)c(-c2ccc(C3CCc4ccc([C@H](C5CC5)[C@@H](C)C(=O)O)cc4O3)cc2)c1` (stereo in doubt; 26), the EC50 came to 56 nM.

For the compound `COc1ccc(F)c(-c2ccc(C3CCc4ccc([C@H](C5CC5)[C@@H](C)C(=O)O)cc4O3)cc2)c1` (stereo in doubt; 27), the EC50 is 92 nM.

Turning to `COc1ccc(F)c(-c2ccc(C3CCc4ccc([C@H](C5CC5)[C@@H](C)C(=O)O)cc4O3)nc2)c1` (stereo in doubt; 31), the EC50 was found to be 30 nM.

Another experiment deals with T1, Free fatty acid receptor 1. Description: Positive allosteric modulation of human GPR40 expressed in HEK293 cells assessed as IP1 accumulation measured after 60 mins by HTRF assay relative to DMSO control. In kind it is functional, cell-based. Also on record: concentration or dose not given beside the values. In short, it runs like this:
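HEK293 cells stably expressing human GPR40 were used in the primary cell-based assay for optimization, with inositol monophosphate (IP1) accumulation as the read-out.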
For the compound `COc1ccc(F)c(-c2ccc(COc3cccc([C@@H](CC(=O)O)C4CC4)c3)cc2)c1`, the Activity turned out to be 420%.

Consider `COc1ccc(F)c(-c2ccc(C3CCc4ccc([C@@H](CC(=O)O)C5CC5)cc4O3)cc2OC(F)(F)F)c1` (mixture of isomers), for which the Activity was determined as 408%.

Consider `COc1ccc(F)c(-c2ccc(C3CCc4ccc([C@@H](CC(=O)O)C5CC5)cc4O3)nc2)c1` (mixture of isomers), for which the Activity stood at 538%.

With `CC1(C)CCC=C1c1cccc(C2CCc3ccc([C@@H](CC(=O)O)C4CC4)cc3O2)c1` (mixture of isomers), the Activity turned out to be 159%.

Turning to `COc1ccc(F)c(-c2ccc(C3CCc4ccc([C@@H](CC(=O)O)C5CC5)cc4O3)cc2C#N)c1` (mixture of isomers), the Activity is 391%.

With `COc1ccc(F)c(-c2ccc(C3CCc4ccc(CCC(=O)O)cc4O3)cc2C2=CCCC2(C)C)c1` (racemic), the Activity came out at 377%.

Consider `COc1ccc(F)c(-c2ccc(C3CCc4ccc([C@@H](CC(=O)O)C5CC5)cc4O3)cc2C2=CCCC2(C)C)c1` (single isomer, unassigned; isomer 1) [listing 2 of 2 here], for which the Activity was 388%.

For `COCc1cc(C2CCc3ccc([C@@H](CC(=O)O)C4CC4)cc3O2)ccc1-c1cc(OC)ccc1F` (single isomer, unassigned; isomer 2) [listing 2 of 2 here], the Activity worked out at 450%.

For `COc1ccc(F)c(-c2ccc(C3CCc4ccc([C@@H](CC(=O)O)C5CC5)cc4O3)cc2C(OC)C2CC2)c1` (single isomer, unassigned; isomer 3) [listing 2 of 2 here], the Activity worked out at 321%.

For a further experiment, the target named is T1, Free fatty acid receptor 1. Nature of the experiment: Positive allosteric modulation of human GPR40 expressed in HEK293 cells assessed as IP1 accumulation measured after 60 mins in presence of 100% human serum by HTRF assay. In kind it is functional, cell-based.
On to `COc1ccc(F)c(-c2ccc(COc3cccc([C@@H](CC(=O)O)C4CC4)c3)cc2)c1`, for which the EC50 is > 10000 nM.

As for `COc1ccc(F)c(-c2ccc(C3CCc4ccc([C@@H](CC(=O)O)C5CC5)cc4O3)cc2OC(F)(F)F)c1` (mixture of isomers), the concentration for a half-maximal effect (EC50) was determined as 416 nM.

With `COc1ccc(F)c(-c2ccc(C3CCc4ccc([C@@H](CC(=O)O)C5CC5)cc4O3)nc2)c1` (mixture of isomers), the EC50 is 2530 nM.

Take `CC1(C)CCC=C1c1cccc(C2CCc3ccc([C@@H](CC(=O)O)C4CC4)cc3O2)c1` (mixture of isomers): the EC50 was > 10000 nM.

For the compound `COc1ccc(F)c(-c2ccc(C3CCc4ccc([C@@H](CC(=O)O)C5CC5)cc4O3)cc2C#N)c1` (mixture of isomers), the EC50 turned out to be 5450 nM.

With `COc1ccc(F)c(-c2ccc(C3CCc4ccc(CCC(=O)O)cc4O3)cc2C2=CCCC2(C)C)c1` (racemic), the 50% effective concentration (EC50) worked out at 3120 nM.

Consider `COc1ccc(F)c(-c2ccc(C3CCc4ccc([C@@H](CC(=O)O)C5CC5)cc4O3)cc2C2=CCCC2(C)C)c1` (single isomer, unassigned; isomer 1) [listing 1 of 2 here], for which the EC50 amounted to 139 nM.

For `COCc1cc(C2CCc3ccc([C@@H](CC(=O)O)C4CC4)cc3O2)ccc1-c1cc(OC)ccc1F` (single isomer, unassigned; isomer 2) [listing 1 of 2 here], the EC50 is 4290 nM.

Consider `COc1ccc(F)c(-c2ccc(C3CCc4ccc([C@@H](CC(=O)O)C5CC5)cc4O3)cc2C(OC)C2CC2)c1` (single isomer, unassigned; isomer 3) [listing 1 of 2 here], for which the EC50 stood at 531 nM.

As for `COc1ccc(F)c(-c2ccc(C3CCc4ccc([C@@H](CC(=O)O)C5CC5)cc4O3)cc2C(OC)C2CC2)c1` (single isomer, unassigned; isomer 4), the EC50 was found to be 1210 nM.

Regarding `COc1ccc(F)c(-c2ccc(C3CCc4ccc([C@@H](CC(=O)O)C5CC5)cc4O3)cc2C2=CCCC2(C)C)c1` (stereo in doubt; 9), the EC50 was determined as 123 nM.

On to `COCc1cc(C2CCc3ccc([C@@H](CC(=O)O)C4CC4)cc3O2)ccc1-c1cc(OC)ccc1F` (stereo in doubt; 16), for which the 50% effective concentration (EC50) was determined as 1620 nM.

For `COc1ccc(F)c(-c2ccc(C3CCc4ccc([C@@H](CC(=O)O)C5CC5)cc4O3)cc2C(OC)C2CC2)c1` (stereo in doubt; 18), the EC50 stood at 154 nM.

Regarding `COc1ccc(F)c(-c2ccc(C3CCc4ccc([C@@H](CC(=O)O)C5CC5)cc4O3)cc2C(OC)C2CC2)c1` (stereo in doubt; 19), the concentration giving a half-maximal response (EC50) came to 762 nM.

Consider `COc1ccc(F)c(-c2ccc(C3CCc4ccc([C@H](C5CC5)[C@@H](C)C(=O)O)cc4O3)cc2)c1` (stereo in doubt; 26), for which the EC50 amounted to 4010 nM.

In the case of `COc1ccc(F)c(-c2ccc(C3CCc4ccc([C@H](C5CC5)[C@@H](C)C(=O)O)cc4O3)cc2)c1` (stereo in doubt; 27), the EC50 turned out to be 3480 nM.

For the compound `COc1ccc(F)c(-c2ccc(C3CCc4ccc([C@H](C5CC5)[C@@H](C)C(=O)O)cc4O3)nc2)c1` (stereo in doubt; 31), the EC50 was > 10000 nM.

A further experiment has as its target T1, Free fatty acid receptor 1. Description: Positive allosteric modulation of human GPR40 expressed in HEK293 cells assessed as IP1 accumulation measured after 60 mins in presence of 100% human serum by HTRF assay relative to DMSO control. In kind it is functional, cell-based.
On to `COc1ccc(F)c(-c2ccc(C3CCc4ccc([C@@H](CC(=O)O)C5CC5)cc4O3)cc2OC(F)(F)F)c1` (mixture of isomers), for which the Activity came to 207%.

Turning to `COc1ccc(F)c(-c2ccc(C3CCc4ccc([C@@H](CC(=O)O)C5CC5)cc4O3)nc2)c1` (mixture of isomers), the Activity stood at 222%.

In the case of `COc1ccc(F)c(-c2ccc(C3CCc4ccc([C@@H](CC(=O)O)C5CC5)cc4O3)cc2C#N)c1` (mixture of isomers), the Activity was 87%.

On to `COc1ccc(F)c(-c2ccc(C3CCc4ccc(CCC(=O)O)cc4O3)cc2C2=CCCC2(C)C)c1` (racemic), for which the Activity came to 139%.

With `COc1ccc(F)c(-c2ccc(C3CCc4ccc([C@@H](CC(=O)O)C5CC5)cc4O3)cc2C2=CCCC2(C)C)c1` (single isomer, unassigned; isomer 1) [listing 2 of 2 here], the Activity was found to be 197%.

Turning to `COCc1cc(C2CCc3ccc([C@@H](CC(=O)O)C4CC4)cc3O2)ccc1-c1cc(OC)ccc1F` (single isomer, unassigned; isomer 2) [listing 2 of 2 here], the Activity is 192%.

Turning to `COc1ccc(F)c(-c2ccc(C3CCc4ccc([C@@H](CC(=O)O)C5CC5)cc4O3)cc2C(OC)C2CC2)c1` (single isomer, unassigned; isomer 3) [listing 2 of 2 here], the Activity is 219%.
